Data from ChEMBL document CHEMBL1155317, “Design and optimisation of potent gp120-CD4 inhibitors” (Bioorg Med Chem Lett, 2009).

Assays:
[1] = tested on: Human immunodeficiency virus 1; test: Antiviral activity against Human immunodeficiency virus 1 NL4-3 infected HeLaP4 cells after 5 days by beta-galactosidase reporter assay; format: functional, organism-based; conditions: Human immunodeficiency virus 1, NL4-3, HeLaP4, 120 h
Summary of the method: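 HeLa-P4 cells were premixed with NL4-3 virus and added at 10^5 cells/mL to wells containing diluted compound. Plates were incubated for 5 days at 37 °C in humidified 5% CO₂. Infection was quantified with a β-galactosidase reporter assay.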

[2] = Inhibition of HIV1 NL4-3 gp160 assessed as inhibition of interaction between gp120 and host CD4 receptor by cell-cell fusion assay; set-up: species or system Human immunodeficiency virus 1
[3] = tested on: Human immunodeficiency virus 1; test: Antiviral activity against Human immunodeficiency virus 1 isolate 04-116868_VL_518.14; format: functional
Summary of the method: (§1)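 Testing against these strains was contracted out and used the PhenoSense phenotypic antiviral assay.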

[4] = tested on: Human immunodeficiency virus 1; test: Antiviral activity against Human immunodeficiency virus 1 isolate 04-116890_VL_781.45; format: functional; summary of the method: as §1
[5] = tested on: Human immunodeficiency virus 1; test: Antiviral activity against Human immunodeficiency virus 1 isolate 04-116880_VL_696.65; format: functional; summary of the method: as §1
[6] = tested on: Human immunodeficiency virus 1; test: Antiviral activity against Human immunodeficiency virus 1 isolate 04-116892_VL_534.93; format: functional; summary of the method: as §1
[7] = tested on: Human immunodeficiency virus 1; test: Antiviral activity against Human immunodeficiency virus 1 isolate 04-116885_VL_530.54; format: functional; summary of the method: as §1
Rattus norvegicus [8] = test: Unbound volume of distribution in rat at 1 mg/kg, iv and 1 mg/kg, po; format: ADME, organism-based; conditions: in vivo
[9] = tested on: Human immunodeficiency virus 1; test: Antiviral activity against Human immunodeficiency virus 1 isolate 04-116879_VL_988.03; format: functional; summary of the method: as §1
[10] = tested on: Human immunodeficiency virus 1; test: Antiviral activity against Human immunodeficiency virus 1 isolate 04-116867_VL_837.51; format: functional; summary of the method: as §1
[11] = tested on: Human immunodeficiency virus 1; test: Antiviral activity against Human immunodeficiency virus 1 isolate 04-116881_VL_338.52; format: functional; summary of the method: as §1
[12] = tested on: Human immunodeficiency virus 1; test: Antiviral activity against Human immunodeficiency virus 1 isolate 04-116884_VL_328.45; format: functional; summary of the method: as §1
[13] = tested on: Human immunodeficiency virus 1; test: Antiviral activity against Human immunodeficiency virus 1 isolate 04-116883_VL_432.63; format: functional; summary of the method: as §1
[14] = tested on: Human immunodeficiency virus 1; test: Antiviral activity against Human immunodeficiency virus 1 isolate 04-116878_VL_241.32; format: functional; summary of the method: as §1
[15] = tested on: Human immunodeficiency virus 1; test: Antiviral activity against Human immunodeficiency virus 1 isolate 04-116870_VL_181.51; format: functional; summary of the method: as §1
[16] = tested on: Human immunodeficiency virus 1; test: Antiviral activity against Human immunodeficiency virus 1 isolate 04-116877_VL_938.28; format: functional; summary of the method: as §1
[17] = tested on: Human immunodeficiency virus 1; test: Antiviral activity against Human immunodeficiency virus 1 isolate 04-116876_VL_969.72; format: functional; summary of the method: as §1
[18] = tested on: Human immunodeficiency virus 1; test: Antiviral activity against Human immunodeficiency virus 1 HXB2; format: functional; summary of the method: as §1
[19] = tested on: Human immunodeficiency virus 1; test: Antiviral activity against Human immunodeficiency virus 1 isolate 04-116874_VL_560.34; format: functional; summary of the method: as §1
[20] = tested on: Human immunodeficiency virus 1; test: Antiviral activity against Human immunodeficiency virus 1 isolate 04-116873_VL_754.51; format: functional; summary of the method: as §1
[21] = tested on: Human immunodeficiency virus 1; test: Antiviral activity against Human immunodeficiency virus 1 isolate 04-116886_VL_578.66; format: functional; summary of the method: as §1
[22] = tested on: Human immunodeficiency virus 1; test: Antiviral activity against Human immunodeficiency virus 1 isolate 04-116875_VL_279.69; format: functional; summary of the method: as §1
[23] = Fraction of compound absorbed in rat at 1 mg/kg, iv and 1 mg/kg, po; format: ADME, organism-based; conditions: in vivo, read-out: Fabs
[24] = tested on: Human immunodeficiency virus 1; test: Antiviral activity against Human immunodeficiency virus 1 isolate 04-116882_VL_624.75; format: functional; summary of the method: as §1
[25] = tested on: Human immunodeficiency virus 1; test: Antiviral activity against Human immunodeficiency virus 1 isolate 04-116869_VL_833.52; format: functional; summary of the method: as §1
[26] = tested on: Human immunodeficiency virus 1; test: Antiviral activity against Human immunodeficiency virus 1 JRCSF; format: functional, Human immunodeficiency virus type 1 (JRCSF ISOLATE); summary of the method: as §1
[27] = tested on: Human immunodeficiency virus 1; test: Antiviral activity against Human immunodeficiency virus 1 isolate 04-116893_VL_193.95; format: functional; summary of the method: as §1
[28] = tested on: Human immunodeficiency virus 1; test: Antiviral activity against Human immunodeficiency virus 1 isolate 04-116888_VL_113.66; format: functional; summary of the method: as §1
[29] = tested on: Human immunodeficiency virus 1; test: Antiviral activity against Human immunodeficiency virus 1 isolate 04-116889_VL_440.85; format: functional; summary of the method: as §1
[30] = tested on: Human immunodeficiency virus 1; test: Antiviral activity against Human immunodeficiency virus 1 isolate 04-116871_VL_781.69; format: functional; summary of the method: as §1
[31] = tested on: Human immunodeficiency virus 1; test: Antiviral activity against Human immunodeficiency virus 1 isolate 04-116872_VL_186.32; format: functional; summary of the method: as §1
[32] = Bioavailability in rat at 1 mg/kg; format: ADME, organism-based; conditions: in vivo
[33] = Half life in rat at 1 mg/kg, iv and 1 mg/kg, po; format: ADME, organism-based; conditions: in vivo
Rattus norvegicus [34] = test: Unbound clearance in rat at 1 mg/kg, iv and 1 mg/kg, po; format: ADME, organism-based; conditions: in vivo
[35] = Clearance in rat at 1 mg/kg, iv and 1 mg/kg, po; format: ADME, organism-based; conditions: in vivo

CC(Oc1cccc2ccncc12)C(=O)N1CCN(C(=O)c2ccccc2)C[C@H]1C (stereo partly drawn)
IC50 [1]: 2040 nM
IC50 [2]: 575 nM

CC(Oc1cccc2cccnc12)C(=O)N1CCN(C(=O)c2ccccc2)C[C@H]1C (stereo partly drawn)
IC50 [1]: 449 nM
IC50 [2]: 433 nM

CNC(=O)c1cc(OC)c(O[C@@H](C)C(=O)N2CCN(c3nccc4[nH]cnc34)C[C@H]2C)cn1
IC50 [1]: 7 nM
IC50 [2]: 24 nM

CNC(=O)c1ccc(O[C@@H](C)C(=O)N2CCN(C(=O)c3ccccc3)C[C@H]2C)c2ccncc12
IC50 [2]: 21200 nM

CNC(=O)c1ccc2c(O[C@@H](C)C(=O)N3CCN(C(=O)c4ccccc4)C[C@H]3C)cccc2n1
IC50 [1]: > 4000 nM
IC50 [2]: 78 nM

CNC(=O)c1cc(OC)c(O[C@@H](C)C(=O)N2CCN(c3nccc4[nH]ccc34)C[C@H]2C)cn1
IC50 [1]: > 1000 nM
IC50 [2]: 29 nM

Cc1n[nH]c2cccc(OC(C)C(=O)N3CCN(C(=O)c4ccccc4)C[C@H]3C)c12 (stereo partly drawn)
IC50 [1]: 36 nM
IC50 [2]: 16 nM

CC(Oc1ccnc2ccccc12)C(=O)N1CCN(C(=O)c2ccccc2)C[C@H]1C (stereo partly drawn)
IC50 [2]: 7430 nM

CC(Oc1cccc2ccccc12)C(=O)N1CCN(C(=O)c2ccccc2)C[C@H]1C (stereo partly drawn)
IC50 [1]: 1070 nM
IC50 [2]: 123 nM

CC(Oc1cccc2ncccc12)C(=O)N1CCN(C(=O)c2ccccc2)C[C@H]1C (stereo partly drawn)
IC50 [1]: 271 nM
IC50 [2]: 99 nM

CNC(=O)c1ccc(O[C@@H](C)C(=O)N2CCN(C(=O)c3ccccc3)C[C@H]2C)c2c(C)n[nH]c12
IC50 [2]: > 10000 nM

CNC(=O)c1cc(OC)c(O[C@@H](C)C(=O)N2CCN(C(=O)c3ccccc3)C[C@H]2C)cn1
IC90 [3]: 26 nM
IC90 [4]: 170 nM
IC90 [5]: > 2220 nM
IC90 [6]: > 2220 nM
IC90 [7]: 178 nM
Vdu (Rattus norvegicus [8]): 2.2 L/kg
IC90 [9]: 242 nM
IC90 [10]: 383 nM
IC90 [11]: 299 nM
IC90 [12]: 9 nM
IC90 [13]: > 2220 nM
IC90 [14]: > 2220 nM
IC90 [15]: 44 nM
IC90 [16]: 21 nM
IC90 [17]: 436 nM
IC90 [18]: 13 nM
IC90 [19]: 71 nM
IC90 [20]: 21 nM
IC90 [21]: > 2220 nM
IC50 [2]: 14 nM
IC90 [22]: 213 nM
Fa [23]: 100%
IC90 [24]: 106 nM
IC90 [25]: 122 nM
IC90 [26]: 4 nM
IC90 [27]: 354 nM
IC90 [28]: > 2220 nM
IC90 [29]: 56 nM
IC90 [30]: 9 nM
IC90 [31]: > 2220 nM

CNc1ccc2c(O[C@@H](C)C(=O)N3CCN(C(=O)c4ccccc4)C[C@H]3C)cccc2n1
bioavailability [32]: 42%
Vdu (Rattus norvegicus [8]): 10.5 L/kg
IC50 [1]: 13 nM
half-life [33]: 54 min
CL free (Rattus norvegicus [34]): 129 mL/min/kg
IC50 [2]: 5 nM
Fa [23]: 60%
clearance [35]: 27 mL/min/kg

CNC(=O)c1nccc2c(O[C@@H](C)C(=O)N3CCN(C(=O)c4ccccc4)C[C@H]3C)cccc12
bioavailability [32]: 45%
Vdu (Rattus norvegicus [8]): 3.5 L/kg
IC50 [1]: 1.5 nM
half-life [33]: 30 min
CL free (Rattus norvegicus [34]): 90 mL/min/kg
IC50 [2]: 21 nM
Fa [23]: 55%
clearance [35]: 41 mL/min/kg

CNC(=O)c1cc(OC)c(O[C@@H](C)C(=O)N2CCN(c3ncccn3)C[C@H]2C)cn1
IC50 [1]: 1620 nM
IC50 [2]: 71 nM

CNC(=O)c1ccc(O[C@@H](C)C(=O)N2CCN(C(=O)c3ccccc3)C[C@H]2C)c2cccnc12
IC50 [2]: 1260 nM
